Experimental data taken from ChEMBL document CHEMBL1152161, “A facile synthesis, antibacterial, and antitubercular studies of some piperidin-4-one and tetrahydropyridine derivatives” (2008).
Converted amounts (≈) assume the structure as drawn. The source made the active and inactive calls. No cut-off for these calls is given here.

Columns and labels:
[1] = system: Enterococcus faecalis; assay: Antibacterial activity against vancomycin-resistant Enterococcus faecalis at 128 ug/mL by broth micro dilution method; type: functional, organism-based
Summary of the method: (§1)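 MIC90 was determined by broth microdilution following NCCLS methods. Linezolid and trovafloxacin were run as positive controls, with DMSO as the negative control. Compounds were tested up to a top concentration of 128.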

[2] = system: Escherichia coli; assay: Antibacterial activity against Escherichia coli LCB0010 at 128 ug/mL by broth micro dilution method; type: functional, organism-based
[3] = system: Pseudomonas aeruginosa; assay: Antibacterial activity against Pseudomonas aeruginosa at 128 ug/mL by broth micro dilution method; type: functional, organism-based
[4] = system: Staphylococcus epidermidis; assay: Antibacterial activity against methicillin-resistant Staphylococcus epidermidis at 128 ug/mL by broth micro dilution method; type: functional, organism-based; summary of the method: as §1
[5] = system: Escherichia coli; assay: Antibacterial activity against Escherichia coli LCB0011 by broth micro dilution method; type: functional
Summary of the method: (§2)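 MIC90 was found by broth microdilution following NCCLS methods. Compounds were tested up to a top concentration of […]. Linezolid and trovafloxacin served as positive controls and DMSO as the negative control.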

[6] = system: Moraxella catarrhalis; assay: Antibacterial activity against Moraxella catarrhalis at 128 ug/mL by broth micro dilution method; type: functional, organism-based
[7] = system: Enterococcus faecalis; assay: Antibacterial activity against Enterococcus faecalis at 128 ug/mL by broth micro dilution method; type: functional, organism-based
[8] = system: Klebsiella pneumoniae; assay: Antibacterial activity against Klebsiella pneumoniae at 128 ug/mL by broth micro dilution method; type: functional, organism-based
[9] = system: Enterococcus faecium; assay: Antibacterial activity against Enterococcus faecium at 128 ug/mL by broth micro dilution method; type: functional, organism-based
[10] = system: Haemophilus influenzae; assay: Antibacterial activity against Haemophilus influenzae by broth micro dilution method; type: functional; summary of the method: as §2
[11] = system: Escherichia coli; assay: Antibacterial activity against Escherichia coli LCB0012 by broth micro dilution method; type: functional; summary of the method: as §2
[12] = system: Staphylococcus epidermidis; assay: Antibacterial activity against Staphylococcus epidermidis at 128 ug/mL by broth micro dilution method; type: functional, organism-based
[13] = system: Staphylococcus aureus; assay: Antibacterial activity against methicillin-resistant Staphylococcus aureus at 128 ug/mL by broth micro dilution method; type: functional, organism-based; summary of the method: as §1
[14] = system: Enterococcus faecium; assay: Antibacterial activity against vancomycin-resistant Enterococcus faecium at 128 ug/mL by broth micro dilution method; type: functional, organism-based; summary of the method: as §1
[15] = system: Staphylococcus aureus; assay: Antibacterial activity against Staphylococcus aureus at 128 ug/mL by broth micro dilution method; type: functional, organism-based
[16] = system: Enterococcus faecalis; assay: Antibacterial activity against vancomycin and linezolid-resistant Enterococcus faecalis at 128 ug/mL by broth micro dilution method; type: functional, organism-based; summary of the method: as §1
[17] = system: Staphylococcus aureus; assay: Antibacterial activity against methicillin-resistant Staphylococcus aureus by broth micro dilution method; type: functional; summary of the method: as §1
[18] = system: Staphylococcus epidermidis; assay: Antibacterial activity against Staphylococcus epidermidis by broth micro dilution method; type: functional; summary of the method: as §1
[19] = system: Enterococcus faecium; assay: Antibacterial activity against Enterococcus faecium by broth micro dilution method; type: functional; summary of the method: as §2
[20] = system: Staphylococcus epidermidis; assay: Antibacterial activity against methicillin-resistant Staphylococcus epidermidis by broth micro dilution method; type: functional; summary of the method: as §1
[21] = system: Enterococcus faecalis; assay: Antibacterial activity against vancomycin-resistant Enterococcus faecalis by broth micro dilution method; type: functional; summary of the method: as §1
[22] = system: Enterococcus faecium; assay: Antibacterial activity against vancomycin-resistant Enterococcus faecium by broth micro dilution method; type: functional; details: Enterococcus faecium; summary of the method: as §1
[23] = system: Enterococcus faecalis; assay: Antibacterial activity against vancomycin and linezolid-resistant Enterococcus faecalis by broth micro dilution method; type: functional; summary of the method: as §1
[24] = system: Moraxella catarrhalis; assay: Antibacterial activity against Moraxella catarrhalis by broth micro dilution method; type: functional; summary of the method: as §2
[25] = system: Staphylococcus aureus; assay: Antibacterial activity against Staphylococcus aureus by broth micro dilution method; type: functional; summary of the method: as §2
[26] = system: Enterococcus faecalis; assay: Antibacterial activity against Enterococcus faecalis by broth micro dilution method; type: functional; summary of the method: as §2
[27] = system: Haemophilus influenzae; assay: Antibacterial activity against Haemophilus influenzae at 128 ug/mL by broth micro dilution method; type: functional, organism-based
[28] = system: Mycobacterium tuberculosis; assay: Antitubercular potency, ratio of Isoniazid MIC to drug MIC against Mycobacterium tuberculosis H37Rv ATCC 27294; type: functional
[29] = system: Klebsiella pneumoniae; assay: Antibacterial activity against Klebsiella pneumoniae by broth micro dilution method; type: functional; summary of the method: as §2
[30] = system: Escherichia coli; assay: Antibacterial activity against Escherichia coli LCB0012 at 128 ug/mL by broth micro dilution method; type: functional, organism-based
[31] = system: Mycobacterium tuberculosis; assay: Antitubercular activity against Mycobacterium tuberculosis H37Rv ATCC 27294 by radiometric respiratory technique; type: functional
[32] = system: Mycobacterium tuberculosis; assay: Antitubercular potency, ratio of Rifampicin MIC to drug MIC against Mycobacterium tuberculosis H37Rv ATCC 27294; type: functional
[33] = system: Escherichia coli; assay: Antibacterial activity against Escherichia coli LCB0011 at 128 ug/mL by broth micro dilution method; type: functional, organism-based
[34] = system: Mycobacterium tuberculosis; assay: Antitubercular activity against Mycobacterium tuberculosis H37Rv ATCC 27294 at 256 ug/mL by radiometric respiratory technique; type: functional, organism-based
[35] = system: Pseudomonas aeruginosa; assay: Antibacterial activity against Pseudomonas aeruginosa by broth micro dilution method; type: functional; summary of the method: as §2
[36] = system: Escherichia coli; assay: Antibacterial activity against Escherichia coli LCB0010 by broth micro dilution method; type: functional; summary of the method: as §2

Structure (SMILES) | Activity [1] | Activity [2] | Activity [3] | MIC90 [5] [µg/mL] | Activity [6] | Activity [8] | Activity [9] | Activity [12] | Activity [16] | MIC90 [17] [µg/mL] | MIC90 [18] [µg/mL] | MIC90 [19] [µg/mL] | MIC90 [20] [µg/mL] | MIC90 [21] [µg/mL] | MIC90 [22] [µg/mL] | MIC90 [23] [µg/mL] | MIC90 [25] [µg/mL] | MIC90 [26] [µg/mL] | Activity [27] | Activity [30] | further results
C=Cc1ccc(S(=O)(=O)OC2=C(C(=O)OCC)C(c3ccccc3)N(C(=O)CCl)C(c3ccccc3)C2)cc1 (stereo not given) | inactive | inactive | inactive | 128 (≈ 226 µM) | inactive | inactive | inactive | inactive | inactive | – | – | – | – | – | – | – | – | – | – | – | Activity [4]: inactive; Activity [7]: inactive; MIC90 [10]: 128 µg/mL (≈ 226 µM); MIC90 [11]: 128 µg/mL (≈ 226 µM); Activity [13]: inactive; Activity [14]: inactive; Activity [15]: inactive
CC(=O)NC[C@H]1CN(c2ccc(N3CCOCC3)c(F)c2)C(=O)O1 [LINEZOLID] | – | inactive | inactive | 16 (≈ 47.4 µM) | – | inactive | – | – | – | 2 (≈ 5.93 µM) | 1 (≈ 2.96 µM) | 2 (≈ 5.93 µM) | 2 (≈ 5.93 µM) | 2 (≈ 5.93 µM) | 2 (≈ 5.93 µM) | 64 (≈ 190 µM) | 1 (≈ 2.96 µM) | 2 (≈ 5.93 µM) | – | – | MIC90 [24]: 8 µg/mL (≈ 23.7 µM); MIC90 [10]: 16 µg/mL (≈ 47.4 µM); MIC90 [11]: 64 µg/mL (≈ 190 µM)
CCOC(=O)C1=C(OS(=O)(=O)c2ccc([N+](=O)[O-])cc2)CC(c2ccccc2)N(C(=O)CCl)C1c1ccccc1 (stereo not given) | – | inactive | inactive | 128 (≈ 219 µM) | – | – | – | – | – | 64 (≈ 109 µM) | 64 (≈ 109 µM) | 32 (≈ 54.7 µM) | 64 (≈ 109 µM) | 32 (≈ 54.7 µM) | 16 (≈ 27.3 µM) | 64 (≈ 109 µM) | 16 (≈ 27.3 µM) | 16 (≈ 27.3 µM) | inactive | inactive | Ratio [28]: 1.56; MIC90 [29]: 64 µg/mL (≈ 109 µM); MIC90 [24]: 32 µg/mL (≈ 54.7 µM); MIC [31]: 16 µg/mL (≈ 27.3 µM); Ratio [32]: 200
CC1C(=O)C(C)C(c2ccccc2Cl)N(C(=O)Cn2cnc3ccccc32)C1c1ccccc1Cl (stereo not given) | inactive | inactive | inactive | – | inactive | inactive | inactive | inactive | inactive | – | – | – | 128 (≈ 253 µM) | – | – | – | 64 (≈ 126 µM) | – | inactive | inactive | Activity [33]: inactive; Activity [7]: inactive; Activity [13]: inactive; Activity [14]: inactive
CCOC(=O)C1=C(OS(=O)(=O)c2ccccc2[N+](=O)[O-])CC(c2ccccc2)N(C(=O)CCl)C1c1ccccc1 (stereo not given) | inactive | inactive | inactive | 128 (≈ 219 µM) | inactive | inactive | inactive | inactive | inactive | – | – | – | – | – | 128 (≈ 219 µM) | – | 64 (≈ 109 µM) | 128 (≈ 219 µM) | inactive | inactive | Activity [4]: inactive; Activity [34]: inactive; Activity [13]: inactive
CCOC(=O)C1=C(O)CC(c2ccccc2)N(C(=O)CCl)C1c1ccccc1 (stereo not given) | – | inactive | – | – | – | inactive | – | – | – | 64 (≈ 160 µM) | 64 (≈ 160 µM) | 64 (≈ 160 µM) | 128 (≈ 320 µM) | 64 (≈ 160 µM) | 16 (≈ 40 µM) | 32 (≈ 80 µM) | 32 (≈ 80 µM) | 32 (≈ 80 µM) | inactive | inactive | Activity [33]: inactive; Ratio [28]: 1.56; MIC90 [24]: 32 µg/mL (≈ 80 µM); MIC90 [35]: 64 µg/mL (≈ 160 µM); MIC [31]: 16 µg/mL (≈ 40 µM); Ratio [32]: 200
N[C@@H]1[C@H]2CN(c3nc4c(cc3F)c(=O)c(C(=O)O)cn4-c3ccc(F)cc3F)C[C@@H]12 [TROVAFLOXACIN] | – | – | – | < 0.0625 | – | – | – | – | – | 1 (≈ 2.4 µM) | < 0.0625 | 64 (≈ 154 µM) | – | 8 (≈ 19.2 µM) | 8 (≈ 19.2 µM) | 16 (≈ 38.4 µM) | < 0.0625 | 0.128 (≈ 0.307 µM) | – | – | MIC90 [36]: < 0.0625 µg/mL; MIC90 [29]: 0.125 µg/mL (≈ 0.3 µM); MIC90 [24]: < 0.0625 µg/mL; MIC90 [10]: < 0.0625 µg/mL; MIC90 [35]: 0.125 µg/mL (≈ 0.3 µM); MIC90 [11]: < 0.0625 µg/mL
CCOC(=O)C1=C(OS(=O)(=O)c2cccc([N+](=O)[O-])c2)CC(c2ccccc2)N(C(=O)CCl)C1c1ccccc1 (stereo not given) | inactive | inactive | inactive | – | inactive | inactive | inactive | inactive | inactive | 128 (≈ 219 µM) | – | – | – | – | – | – | – | 128 (≈ 219 µM) | inactive | inactive | Activity [33]: inactive; Activity [4]: inactive; Activity [34]: inactive; Activity [14]: inactive; Activity [15]: inactive
